One may read the Ki as the dissociation constant of the complex between target and ligand, obtained from inhibition or displacement. The term logD denotes the decadic logarithm of the distribution of all forms, ionised or not, between an organic phase and buffer at a given pH. A high value points to a more lipophilic compound.

Structures are written as SMILES. Calls of active or inactive are those of the source. No cut-off for these calls is given here.

9 compounds from ChEMBL document CHEMBL2016538, “Synthesis and evaluation of C-11, F-18 and I-125 small molecule radioligands for detecting oxytocin receptors” (Bioorg Med Chem, 2012) can be followed below.

Data set [1] in a line: Chemical stability of the compound in 10 % ethanol assessed as remaining radioactivity. Type of data set: physicochemical.
Data set [2] concerns Thyroid gland. The data set can be described thus: Drug uptake in iv dosed Sprague-Dawley rat thyroid assessed as per organ after 15 mins. It counts as ADME, organism-based. Conditions: in vivo, 0.25 h. A digest of the protocol:
(§1)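 Female Sprague–Dawley rats (180–200 g), fed ad libitum, were anesthetised with im ketamine/xylazine. Radioligand was given iv via tail vein in 0.1–0.2 ml 10% ethanol/saline. Animals were killed at 15, 30, 60 or 120 min and the thyroid was counted by gamma counter with dose standards. Counts were decay-corrected and given as percent injected dose per organ; n = 4, or 3 where noted.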

Data set [3] concerns Thyroid gland. The data set can be described thus: Drug uptake in iv dosed Sprague-Dawley rat thyroid assessed as per organ after 30 mins. It counts as ADME, organism-based. To be noted: in vivo, 0.5 h. Put shortly:
as §1

Data set [4] relates to Thyroid gland. The data set can be described thus: Drug uptake in iv dosed Sprague-Dawley rat thyroid assessed as per organ after 60 mins. Type of data set: ADME, organism-based. Conditions: in vivo, 1 h. A digest of the protocol: as §1
The subject of data set [5] is Thyroid gland. The data set can be described thus: Drug uptake in iv dosed Sprague-Dawley rat thyroid assessed as per organ after 120 mins. It counts as ADME, organism-based. To be noted: in vivo, 2 h. Put shortly:
as §1

In data set [6] the target is Vasopressin V1a receptor (Microtus ochrogaster, UniProt Q9WTV9). Kind of data set: Displacement of [125I]-LVA from prairie vole vasopressin V1A receptor after 72 hrs. Put shortly:
(§2)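 Prairie vole brain cryosections (20 μm, PFC through NAcc and VP) were thawed, dipped in 0.1% paraformaldehyde in PBS pH 7.4 and rinsed in 50 mM Tris pH 7.4. They were incubated 1 h with 50 pM 125I-LVA plus competitor at 0 or 10−10 to 10−5 M, then washed in Tris/2% MgCl2 pH 7.4. Film exposure was 72 h against 125I standards. Ki came from competition curves; sections from six animals.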

The next data set concerns the target T1, Oxytocin receptor (Homo sapiens, UniProt P30559).
T1 sequence (P30559 whole entry): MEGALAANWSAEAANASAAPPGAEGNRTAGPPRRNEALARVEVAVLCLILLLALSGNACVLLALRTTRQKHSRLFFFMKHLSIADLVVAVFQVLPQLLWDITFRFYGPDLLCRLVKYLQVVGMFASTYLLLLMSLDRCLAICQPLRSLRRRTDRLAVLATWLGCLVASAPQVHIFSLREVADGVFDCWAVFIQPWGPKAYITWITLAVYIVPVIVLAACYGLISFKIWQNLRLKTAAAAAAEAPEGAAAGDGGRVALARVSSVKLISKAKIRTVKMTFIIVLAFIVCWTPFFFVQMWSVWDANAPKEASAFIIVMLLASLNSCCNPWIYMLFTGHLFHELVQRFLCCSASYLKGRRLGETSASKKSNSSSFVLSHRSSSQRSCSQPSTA
The data set can be described thus: Displacement of [3H]oxytocin from human oxytocin receptor after […] by liquid scintillation counting. A general note: In a radioligand displacement assay an active substance lowers the binding of a labelled ligand.

Data set [7] deals with Vasopressin V1a receptor (Homo sapiens, UniProt P37288). The data set can be described thus: Displacement of [3H]-AVP from human V1A receptor after […] by liquid scintillation counting.
Sequence of Vasopressin V1a receptor (Homo sapiens, UniProt P37288) (P37288 whole entry): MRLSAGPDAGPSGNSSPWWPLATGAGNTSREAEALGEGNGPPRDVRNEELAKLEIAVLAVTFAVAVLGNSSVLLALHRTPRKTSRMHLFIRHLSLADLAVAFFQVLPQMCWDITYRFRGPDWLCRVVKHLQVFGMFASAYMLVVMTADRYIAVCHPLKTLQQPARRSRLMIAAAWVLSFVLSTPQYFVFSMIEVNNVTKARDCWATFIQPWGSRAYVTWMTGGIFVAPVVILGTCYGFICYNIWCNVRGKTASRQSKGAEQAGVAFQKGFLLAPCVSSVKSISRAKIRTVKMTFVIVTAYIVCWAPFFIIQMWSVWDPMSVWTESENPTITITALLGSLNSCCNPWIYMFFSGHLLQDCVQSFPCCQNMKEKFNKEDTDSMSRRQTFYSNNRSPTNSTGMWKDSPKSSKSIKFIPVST
Another data set concerns the target T2, Vasopressin V1b receptor (Homo sapiens, UniProt P47901).
T2 sequence (P47901 whole entry): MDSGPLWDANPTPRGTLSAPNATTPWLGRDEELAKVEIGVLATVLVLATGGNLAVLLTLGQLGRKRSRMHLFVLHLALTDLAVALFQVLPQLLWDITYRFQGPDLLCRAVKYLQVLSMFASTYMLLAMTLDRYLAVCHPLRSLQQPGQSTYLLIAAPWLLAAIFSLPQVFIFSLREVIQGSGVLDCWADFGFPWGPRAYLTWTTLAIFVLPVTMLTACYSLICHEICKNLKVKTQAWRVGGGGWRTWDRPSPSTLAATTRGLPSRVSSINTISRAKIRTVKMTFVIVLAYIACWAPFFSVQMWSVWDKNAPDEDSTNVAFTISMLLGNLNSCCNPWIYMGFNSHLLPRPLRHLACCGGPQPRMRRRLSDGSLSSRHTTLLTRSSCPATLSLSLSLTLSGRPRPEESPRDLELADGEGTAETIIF
The data set can be described thus: Displacement of [3H]-AVP from human V1b receptor after […] by liquid scintillation counting.

Another data set deals with Vasopressin V2 receptor (Homo sapiens, UniProt P30518). Kind of data set: Displacement of [3H]-AVP from human vasopressin V2 receptor after […] by liquid scintillation counting.
Sequence of Vasopressin V2 receptor (P30518 whole entry): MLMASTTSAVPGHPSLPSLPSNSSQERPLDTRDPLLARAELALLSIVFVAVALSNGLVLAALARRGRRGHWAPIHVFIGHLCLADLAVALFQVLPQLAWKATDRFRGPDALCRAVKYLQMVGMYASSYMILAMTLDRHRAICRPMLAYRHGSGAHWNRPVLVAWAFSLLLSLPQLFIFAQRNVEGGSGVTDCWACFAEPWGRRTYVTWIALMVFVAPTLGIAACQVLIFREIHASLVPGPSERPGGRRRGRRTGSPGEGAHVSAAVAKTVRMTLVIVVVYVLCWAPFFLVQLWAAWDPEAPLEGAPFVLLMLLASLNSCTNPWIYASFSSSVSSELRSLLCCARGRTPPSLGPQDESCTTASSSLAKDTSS
The target in data set [8] is Vasopressin V1a receptor (Microtus ochrogaster) (UniProt Q9WTV9). Kind of data set: Binding affinity to prairie vole ventral pallidum vasopressin V1A receptor by autoradiography. Conditions: tested as the 125I-labelled form. A digest of the protocol:
as §2

Data set [9] in a line: Octanol-water partition coefficient, log P of the compound at 5 to 10 uCi at pH 7.4 after 3 mins. Type of data set: physicochemical. Put shortly: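 About 5–10 μCi radioligand was shaken 3 min in 5 ml 0.1 M sodium phosphate pH 7.4 and 10 ml octanol. 2 ml octanol aliquots were re-partitioned against 2 ml fresh buffer by vortexing 7 min, then centrifuged at 20,000×g for 5 min. 0.5 ml of each layer was gamma-counted, and average counts gave logP7.4.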

For data set [10], the system named is Brain. Kind of data set: Drug uptake in Sprague-Dawley rat brain at 277 uCi, iv after 45 mins by PET imaging. It counts as ADME, organism-based. To be noted: in vivo, 0.75 h. A digest of the protocol:
(§3)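 Female Sprague–Dawley rats got estradiol benzoate 10–12 μg sc in sesame oil daily for 3 days to up-regulate OTR. They were anesthetised with ketamine/xylazine 100/10 mg/kg ip, and 200–300 μCi radioligand was injected via tail vein catheter. MicroPET brain scans began at injection (90 min 18F, 45 min 11C) after a 7 min Co-57 transmission scan. Frames were summed and whole-brain time-activity curves plotted.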

The test system of data set [11] is Brain. The data set can be described thus: Drug uptake in Sprague-Dawley rat brain at 295 uCi. iv after 5 mins by PET imaging. Type of data set: ADME, organism-based. To be noted: in vivo. A digest of the protocol: as §3

Sequence of Vasopressin V1a receptor (Microtus ochrogaster, UniProt Q9WTV9) (Q9WTV9 whole entry): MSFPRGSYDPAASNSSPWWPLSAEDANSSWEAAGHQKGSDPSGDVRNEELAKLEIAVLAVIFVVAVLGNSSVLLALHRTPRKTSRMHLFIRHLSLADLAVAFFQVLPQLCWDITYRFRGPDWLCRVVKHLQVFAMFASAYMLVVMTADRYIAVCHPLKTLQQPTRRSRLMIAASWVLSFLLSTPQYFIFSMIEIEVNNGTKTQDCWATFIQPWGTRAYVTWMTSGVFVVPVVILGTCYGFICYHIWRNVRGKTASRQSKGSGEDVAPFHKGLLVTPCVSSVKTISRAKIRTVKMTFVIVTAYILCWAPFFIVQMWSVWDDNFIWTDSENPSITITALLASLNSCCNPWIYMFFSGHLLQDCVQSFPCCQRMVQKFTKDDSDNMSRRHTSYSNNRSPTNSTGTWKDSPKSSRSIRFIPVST
Sequence of Vasopressin V1a receptor (Microtus ochrogaster) (Q9WTV9 whole entry, looked up): as the sequence (Q9WTV9 whole entry) above

On to `CS(=O)(=O)N1CCC(Oc2ccc(CC(=O)N3CCC(N4C(=O)CCc5ccccc54)CC3)c(OC/C=C\[125I])c2)CC1`, for which the Stability in [1] came to 15%. For the same compound, the Drug uptake in the data set with Thyroid gland [2] is recorded as 0.05 %ID; in the data set with Thyroid gland [3], 0.2 %ID; in the data set with Thyroid gland [4] it was 0.32 %ID; in the data set with Thyroid gland [5], 0.67 %ID.
With `CS(=O)(=O)N1CCC(Oc2ccc(CC(=O)N3CCC(N4C(=O)CCc5ccccc54)CC3)c(OC/C=C/[125I])c2)CC1`, the Stability in data set [1] was 15%. Moreover, the Drug uptake was found to be 0.19 %ID in the data set with Thyroid gland [2], 0.53 %ID in the data set with Thyroid gland [3], 0.81 %ID in the data set on Thyroid gland [4] and 1.05 %ID in the data set with Thyroid gland [5].
`CS(=O)(=O)N1CCC(Oc2ccc(CC(=O)N3CCC(N4C(=O)CCc5ccccc54)CC3)c(OC/C=C\I)c2)CC1`: the Ki was 16 nM at Vasopressin V1a receptor [6]; 5.7 nM on Oxytocin receptor; 530 nM at Vasopressin V1a receptor [7]; 9600 nM at Vasopressin V1b receptor; 580 nM at Vasopressin V2 receptor. The result in [8] was Active. Moreover, the logD at 0.05 h in data set [9] turned out to be 2.18.
For `CS(=O)(=O)N1CCC(Oc2ccc(CC(=O)N3CCC(N4C(=O)CCc5ccccc54)CC3)c(OC/C=C/I)c2)CC1`, the Ki is 1.7 nM on Vasopressin V1a receptor [6], 10 nM on Oxytocin receptor, 790 nM at Vasopressin V1a receptor [7] and 1400 nM on Vasopressin V2 receptor. The logD at 0.05 h in data set [9] was 2.36.
The compound `CS(=O)(=O)N1CCC(Oc2ccc(CC(=O)N3CCC(N4C(=O)CCc5ccccc54)CC3)c(O)c2)CC1` displayed a Ki at Oxytocin receptor of 78 nM.
For `CS(=O)(=O)N1CCC(Oc2ccc(CC(=O)N3CCC(N4C(=O)CCc5ccccc54)CC3)c(OCCF)c2)CC1`, the Ki came to 9.4 nM on Vasopressin V1a receptor [6], 16 nM on Oxytocin receptor, 8700 nM at Vasopressin V1a receptor [7] and 1800 nM at Vasopressin V2 receptor. The same compound showed a logD at 0.05 h in data set [9] of 2.02.
With `CS(=O)(=O)N1CCC(Oc2ccc(CC(=O)N3CCC(N4C(=O)CCc5ccccc54)CC3)c(O[11CH3])c2)CC1`, the Drug uptake result with Brain [10] is “Not Active”.
Consider `CS(=O)(=O)N1CCC(Oc2ccc(CC(=O)N3CCC(N4C(=O)CCc5ccccc54)CC3)c(OCC[18F])c2)CC1`, for which the Drug uptake result in the data set with Brain [11] is listed as “Active”.
Consider `COc1cc(OC2CCN(S(C)(=O)=O)CC2)ccc1CC(=O)N1CCC(N2C(=O)CCc3ccccc32)CC1`, for which the Ki was 78 nM on Vasopressin V1a receptor [6], 28 nM on Oxytocin receptor, 4800 nM on Vasopressin V1a receptor [7] and 3700 nM at Vasopressin V2 receptor. In data set [9], the logD at 0.05 h was 2.25.
